In experiment [1] the target is T1, Thromboxane-A synthase (Rattus norvegicus) (UniProt P49430).
T1 sequence (whole entry): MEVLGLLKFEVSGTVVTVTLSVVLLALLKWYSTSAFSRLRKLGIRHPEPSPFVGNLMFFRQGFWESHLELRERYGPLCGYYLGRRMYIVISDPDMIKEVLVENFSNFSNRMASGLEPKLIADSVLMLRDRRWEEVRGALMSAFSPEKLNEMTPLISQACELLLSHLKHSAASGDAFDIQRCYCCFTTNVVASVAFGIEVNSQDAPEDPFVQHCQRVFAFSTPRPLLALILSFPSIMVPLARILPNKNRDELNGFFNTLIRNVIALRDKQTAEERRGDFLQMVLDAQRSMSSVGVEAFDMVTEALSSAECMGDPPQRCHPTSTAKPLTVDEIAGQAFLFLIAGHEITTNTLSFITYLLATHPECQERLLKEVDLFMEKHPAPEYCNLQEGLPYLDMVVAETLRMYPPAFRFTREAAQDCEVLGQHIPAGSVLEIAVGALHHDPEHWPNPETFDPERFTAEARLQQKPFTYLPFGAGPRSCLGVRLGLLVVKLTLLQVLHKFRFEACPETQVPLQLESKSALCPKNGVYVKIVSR
The experiment is described as follows: Thromboxane synthase inhibitor (TxSI) activity assessed by ex vivo inhibition of serum TXB2 production in rat after Intravenous administration. In kind it is functional, organism-based. The gist of the method:
(§1)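 Rats dosed intravenously or orally. Blood was then taken, and serum TxB2 production was measured ex vivo. Values are reported as ED50 doses in mg/kg. Oral testing used the same method as intravenous testing.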

A short description of experiment [2]: Inhibition of Platelet activating factor (PAF)- induced platelet aggregation in rabbit platelet rich plasma (PRP). In kind it is functional.
In experiment [3] the target is Platelet-activating factor receptor (Mus musculus) (UniProt Q62035). The experiment is described as follows: Antagonism of Platelet activating factor (PAF) activity in mice after oral administration, assayed by PAF-induced death. In kind it is functional, organism-based. Summed up:
(§2)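 Mice dosed with test agent intravenously or orally, then injected with a lethal dose of PAF. Protection from PAF-induced death was scored. ED50 was taken as the dose that reduced mortality by 50%. Oral testing used the same method as intravenous testing.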

The next experiment addresses T2, Thromboxane-A synthase (Homo sapiens, UniProt P24557).
T2 sequence (P24557 whole entry): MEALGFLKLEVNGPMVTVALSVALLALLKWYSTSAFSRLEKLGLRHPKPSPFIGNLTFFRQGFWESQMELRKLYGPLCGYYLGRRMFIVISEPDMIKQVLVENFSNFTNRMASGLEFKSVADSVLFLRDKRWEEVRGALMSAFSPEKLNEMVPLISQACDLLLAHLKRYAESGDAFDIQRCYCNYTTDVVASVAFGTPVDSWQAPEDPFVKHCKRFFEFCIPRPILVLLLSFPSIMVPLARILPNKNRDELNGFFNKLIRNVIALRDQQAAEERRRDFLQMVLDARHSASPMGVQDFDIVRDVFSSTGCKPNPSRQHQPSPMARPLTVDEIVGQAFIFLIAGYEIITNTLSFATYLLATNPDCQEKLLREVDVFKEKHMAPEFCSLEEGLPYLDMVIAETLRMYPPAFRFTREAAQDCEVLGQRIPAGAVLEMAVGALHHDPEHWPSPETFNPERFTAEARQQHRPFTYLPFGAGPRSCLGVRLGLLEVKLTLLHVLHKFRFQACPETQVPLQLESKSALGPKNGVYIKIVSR
The experiment is described as follows: In vitro inhibition of thromboxane synthase (TXA2) in human platelet microsomes [reduced formation of TXB2 from prostaglandin H2(PGH2)]. In kind it is functional, Microsome.

The target in experiment [4] is Platelet-activating factor receptor (Mus musculus) (UniProt Q62035). Put plainly: Antagonism of Platelet activating factor (PAF)in mice after Intravenous administration, assayed by PAF-induced death. In kind it is functional, organism-based. The gist of the method: as §2
Experiment [5] deals with T1, Thromboxane-A synthase (Rattus norvegicus). The experiment is described as follows: Thromboxane synthase inhibitor (TxSI) activity was assessed by ex vivo inhibition of serum TXB2 production in rat after oral administration. In kind it is functional, organism-based. Summed up: as §1

Results on 22 compounds are retold here after ChEMBL document CHEMBL1135874, “Novel agents combining platelet activating factor (PAF) receptor antagonist with thromboxane synthase inhibitor (TxSI)” (Bioorg Med Chem Lett, 2002).

Sequence of Platelet-activating factor receptor (Mus musculus) (Q62035 whole entry): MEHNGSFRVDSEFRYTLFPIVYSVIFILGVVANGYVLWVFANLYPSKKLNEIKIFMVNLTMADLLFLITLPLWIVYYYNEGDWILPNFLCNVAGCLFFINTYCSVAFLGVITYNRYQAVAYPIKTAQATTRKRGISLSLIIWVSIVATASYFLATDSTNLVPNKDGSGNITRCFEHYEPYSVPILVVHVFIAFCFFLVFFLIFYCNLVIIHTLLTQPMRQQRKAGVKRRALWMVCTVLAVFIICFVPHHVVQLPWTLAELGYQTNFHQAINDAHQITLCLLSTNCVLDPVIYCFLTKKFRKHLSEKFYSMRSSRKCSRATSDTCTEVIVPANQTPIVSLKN

Take `CCOC(=O)CCCCO/N=C(\c1ccc(CC(=O)N2CCc3c(sc4c3C(c3ccccc3Cl)=NC(C)c3nnc(C)n3-4)C2)cc1)c1cccnc1` (centres undefined): the ED50 (in general, the dose at which the effect has come halfway, by size or by number of responders) was greater than 1 mg/kg in experiment [1], greater than 10 mg/kg in experiment [3] and 4.2 mg/kg in experiment [4]. In addition, the values for the IC50 (in experiment [2]; on Thromboxane-A synthase (read-out: IC50)) were 85 nM and 69 nM, respectively.

In the case of `Cc1nnc2n1-c1sc3c(c1C(c1ccccc1Cl)=NC2C)CCNC3` (centres undefined), the IC50 (commonly the point on the concentration scale where inhibition reaches its midpoint) is 245 nM in experiment [2] and greater than 1000 nM on Thromboxane-A synthase (read-out: IC50). In addition, in experiment [4], the ED50 was greater than 5 mg/kg.

As to `Cc1nnc2n1-c1sc3c(c1C(c1ccccc1Cl)=NC2C)CCN(Cc1cccc(/C(=N\OCCCCC(=O)O)c2cccnc2)c1)C3` (centres undefined), the ED50 was 1 mg/kg in experiment [1], greater than 10 mg/kg in experiment [3], 10 mg/kg in experiment [5] and 0.47 mg/kg in experiment [4]. Further, the results for the IC50 (in experiment [2]; at Thromboxane-A synthase (read-out: IC50)) were 980 nM and 24 nM, respectively.

Turning to `CCOC(=O)CCCCO/N=C(/c1cccnc1)c1ccccc1C(=O)N1CCc2c(sc3c2C(c2ccccc2Cl)=NC(C)c2nnc(C)n2-3)C1` (centres undefined), the ED50 in experiment [1] was greater than 1 mg/kg; in experiment [3] it was greater than 10 mg/kg; in experiment [4] it was 2.4 mg/kg. For the same compound, the IC50 in experiment [2] is 200 nM; at Thromboxane-A synthase (read-out: IC50), greater than 1000 nM.

Consider `CCOC(=O)CCCCO/N=C(\c1ccc(CN2CCc3c(sc4c3C(c3ccccc3Cl)=NC(C)c3nnc(C)n3-4)C2)cc1)c1cccnc1` (centres undefined), for which the ED50 in experiment [1] was 1 mg/kg; in experiment [3], greater than 10 mg/kg; in experiment [5], greater than 10 mg/kg; in experiment [4] it was 1.35 mg/kg. The figures for the IC50 (in experiment [2]; at Thromboxane-A synthase (read-out: IC50)) were 46 nM and 80 nM, respectively.

Take `Cc1nnc2n1-c1sc3c(c1C(c1ccccc1Cl)=NC2C)CCN(Cc1cccc(/C(=N\OCCCCC(=O)OCc2ccccc2)c2cccnc2)c1)C3` (centres undefined): the ED50 was greater than 1 mg/kg in experiment [1], greater than 10 mg/kg in experiment [3] and 0.54 mg/kg in experiment [4]. Moreover, the IC50 in experiment [2] amounted to 98 nM; at Thromboxane-A synthase (read-out: IC50) it was 465 nM.

Turning to `O=C(O)/C=C/c1ccc(Cn2ccnc2)cc1`, the ED50 in experiment [1] worked out at 0.02 mg/kg; in experiment [5], 0.1 mg/kg.

In the case of `CCOC(=O)C1=C(c2ccc(-n3c(C)nc4cnccc43)cc2)NC(C)=C(C(=O)Nc2ccccn2)C1c1ccccc1Cl` (centres undefined), the ED50 in experiment [3] came out at 1.55 mg/kg; in experiment [4] it was 0.1 mg/kg. Further, the IC50 entry against Thromboxane-A synthase is recorded as “Not Active”.

With `CCOC(=O)CCCCO/N=C(/c1cccnc1)c1cccc(CCCC(=O)N2CCc3c(sc4c3C(c3ccccc3Cl)=NC(C)c3nnc(C)n3-4)C2)c1` (centres undefined), the ED50 is greater than 1 mg/kg in experiment [1], greater than 10 mg/kg in experiment [3] and 1.05 mg/kg in experiment [4]. Further, the IC50 in experiment [2] is 39 nM; at Thromboxane-A synthase (read-out: IC50), 41 nM.

Regarding `CCOC(=O)CCCCO/N=C(\c1ccccc1)c1cccnc1`, the ED50 in experiment [1] was 0.01 mg/kg; in experiment [5], greater than 0.1 mg/kg. On Thromboxane-A synthase (read-out: IC50), the IC50 worked out at 1 nM.

On to `CCCNC(=O)CCCCO/N=C(/c1cccnc1)c1cccc(CN2CCc3c(sc4c3C(c3ccccc3Cl)=NC(C)c3nnc(C)n3-4)C2)c1` (centres undefined), for which the figures for the ED50 in experiment [1], in experiment [3] and in experiment [4] were greater than 1 mg/kg, greater than 10 mg/kg and 0.54 mg/kg, respectively. Moreover, the IC50 was determined as 71 nM in experiment [2] and 540 nM at Thromboxane-A synthase (read-out: IC50).

With `CCOC(=O)CCCCO/N=C(/c1cccnc1)c1cccc(C(=O)N2CCc3c(sc4c3C(c3ccccc3Cl)=NC(C)c3nnc(C)n3-4)C2)c1` (centres undefined), the ED50 in experiment [1] was greater than 1 mg/kg; in experiment [3], 2.3 mg/kg; in experiment [4], 0.47 mg/kg. In addition, in experiment [2], the IC50 came to 60 nM.

`CCOC(=O)CCCCO/N=C(/c1cccnc1)c1cccc(CN2CCc3c(sc4c3C(c3ccccc3Cl)=NCc3nnc(C)n3-4)C2)c1`: the ED50 in experiment [1] was 0.1 mg/kg; in experiment [3] it was greater than 10 mg/kg; in experiment [5], greater than 10 mg/kg; in experiment [4], 0.8 mg/kg. The IC50 was 200 nM in experiment [2] and 65 nM at Thromboxane-A synthase (read-out: IC50).

On to `CCOC(=O)CCCC/C=C(\c1ccc(CN2CCc3c(sc4c3C(c3ccccc3Cl)=NC(C)c3nnc(C)n3-4)C2)cc1)c1cccnc1` (centres undefined), for which the ED50 was 1 mg/kg in experiment [1], 1.6 mg/kg in experiment [3], 5.2 mg/kg in experiment [5] and 0.55 mg/kg in experiment [4]. In addition, the IC50 in experiment [2] stood at 32 nM; on Thromboxane-A synthase (read-out: IC50), 72 nM.

For the compound `O=C(O)CCCC/C=C(/c1ccccc1)c1cccnc1`, the ED50 amounted to 0.01 mg/kg in experiment [1] and 0.05 mg/kg in experiment [5].

As to `Cc1nnc2n1-c1sc3c(c1C(c1ccccc1Cl)=NC2C)CCN(Cc1cccc(/C(=N\OCCCCC(=O)OCCCc2cccnc2)c2cccnc2)c1)C3` (centres undefined), the ED50 in experiment [1] is greater than 1 mg/kg; in experiment [3] it was greater than 10 mg/kg; in experiment [4], 0.54 mg/kg. Moreover, the concentration for half-maximal inhibition (IC50) was 65 nM in experiment [2] and greater than 1000 nM at Thromboxane-A synthase (read-out: IC50).

On to `CCOC(=O)CCCC/C=C(/c1cccnc1)c1cccc(CN2CCc3c(sc4c3C(c3ccccc3Cl)=NC(C)c3nnc(C)n3-4)C2)c1` (centres undefined), for which the ED50 in experiment [1] was 0.71 mg/kg; in experiment [3], greater than 10 mg/kg; in experiment [5], 3.2 mg/kg; in experiment [4] it was 0.6 mg/kg. For the same compound, the IC50 amounted to 39 nM in experiment [2] and 68 nM at Thromboxane-A synthase (read-out: IC50).

For the compound `CCOC(=O)CCCCO/N=C(\c1ccc(COCC(=O)N2CCc3c(sc4c3C(c3ccccc3Cl)=NC(C)c3nnc(C)n3-4)C2)cc1)c1cccnc1` (centres undefined), the ED50 was greater than 1 mg/kg in experiment [1], greater than 10 mg/kg in experiment [3] and 4.2 mg/kg in experiment [4]. Further, the IC50 in experiment [2] stood at 60 nM; on Thromboxane-A synthase (read-out: IC50) it was 58 nM.

Take `Cc1nnc2n1-c1sc3c(c1C(c1ccccc1Cl)=NC2C)CCN(Cc1cccc(/C(=N\OCCCCC(=O)OCCN2CCOCC2)c2cccnc2)c1)C3` (centres undefined): the ED50 in experiment [1] is 0.77 mg/kg; in experiment [3], greater than 10 mg/kg; in experiment [5], 8.9 mg/kg; in experiment [4], 0.54 mg/kg. The figures for the IC50 (in experiment [2]; at Thromboxane-A synthase (read-out: IC50)) were 81 nM and 151 nM, respectively.

As for `CCOC(=O)CCCCO/N=C(/c1cccnc1)c1cccc(CCCCN2CCc3c(sc4c3C(c3ccccc3Cl)=NC(C)c3nnc(C)n3-4)C2)c1` (centres undefined), the ED50 in experiment [1] is 0.53 mg/kg; in experiment [3], greater than 10 mg/kg; in experiment [5] it was 6.9 mg/kg; in experiment [4], 0.38 mg/kg. Besides, the IC50 was 54 nM in experiment [2] and 21 nM at Thromboxane-A synthase (read-out: IC50).

In the case of `CCOC(=O)CCCCO/N=C(/c1cccnc1)c1cccc(CN2CCc3c(sc4c3C(c3ccccc3Cl)=NC(C)c3nnc(C)n3-4)C2)c1` (centres undefined), the ED50 in experiment [1] was 0.1 mg/kg; in experiment [3], greater than 10 mg/kg; in experiment [5], greater than 10 mg/kg; in experiment [4], 0.2 mg/kg. Further, the IC50 in experiment [2] came to 47 nM; at Thromboxane-A synthase (read-out: IC50) it was 59 nM.

Take `CCOC(=O)CCCCO/N=C(\c1ccc(C(=O)N2CCc3c(sc4c3C(c3ccccc3Cl)=NC(C)c3nnc(C)n3-4)C2)cc1)c1cccnc1` (centres undefined): the values for the ED50 in experiment [1], in experiment [3] and in experiment [4] were greater than 1 mg/kg, 0.5 mg/kg and 0.2 mg/kg, respectively. Moreover, in experiment [2], the IC50 came to 100 nM.
